Legend:
Paracoccus sp. = assay: Anti-biofilm activity against Paracoccus sp. 4M6 assessed as inhibition of bacterial adhesion incubated for 15 hrs at 20 degC by Syto 61 dye based fluorimetric assay; assay type: functional; conditions: Paracoccus sp. (in: a-proteobacteria), 4M6, 15 h
How it was run: (§1)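 Cells were grown in VNSS at 20°C to stationary phase, centrifuged, and resuspended in artificial sea water (ASW) to OD600 0.2-0.4. Suspension (100 µL) plus 100 µL diluted compound, in triplicate, with ASW-only adhesion control, was held 15 h at 20°C. After three 36 g/L NaCl washes, adhered cells were stained 10 min at room temperature with 40 µmol/L Syto 61. Fluorescence read at ex 615/em 670 nm; EC50 from dose-response fit.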

Pseudoalteromonas ulvae [1] = assay: Anti-biofilm activity against Pseudoalteromonas ulvae TC14 assessed as inhibition of bacterial adhesion incubated for 15 hrs at 20 degC by Syto 61 dye based fluorimetric assay; assay type: functional, organism-based; conditions: TC14, 15 h; how it was run: as §1
[2] = tested on: Pseudoalteromonas lipolytica; assay: Anti-biofilm activity against Pseudoalteromonas lipolytica TC8 assessed as inhibition of bacterial adhesion incubated for 15 hrs at 20 degC by Syto 61 dye based fluorimetric assay; assay type: functional, organism-based; conditions: TC8, 15 h; how it was run: as §1
Pseudoalteromonas ulvae [3] = assay: Effect on cell viability of Pseudoalteromonas ulvae TC14 at 100 uM measured every hr during 6 hrs by resazurin based assay; assay type: organism-based
How it was run: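 Exponential-phase cells (VNSS, 20°C, 120 rpm) were resuspended in VNSS to OD600 0.1. 20 µL inoculated into 180 µL compound in VNSS, triplicate, at 100 µM, with solvent and medium controls. OD600 was read hourly for 6 h. Resazurin (50 µM) was then added, and fluorescence after 2 h gave percent viability versus untreated.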

Pseudoalteromonas ulvae [4] = assay: Effect on cell growth of Pseudoalteromonas ulvae TC14 at 100 uM measured every hr during 6 hrs by turbidity (OD600) measurement

SMILES: COc1cccc(-n2cc(C(=O)NCCc3ccc(O)cc3)nn2)c1
- EC50 (Paracoccus sp.): > 300 µM
- EC50 (Pseudoalteromonas ulvae [1]): 204 µM
- EC50 [2]: 276 µM

SMILES: COc1ccc(CCNC(=O)c2cn(-c3ccc(OC)cc3)nn2)cc1
- EC50 (Paracoccus sp.): 260 µM
- Activity (Pseudoalteromonas ulvae [3]): Non-Toxic
- EC50 (Pseudoalteromonas ulvae [1]): 11.3 µM
- EC50 [2]: > 300 µM
- Activity (Pseudoalteromonas ulvae [4]): Non-Toxic

SMILES: COc1ccc(CCNC(=O)c2cn(-c3cccc(OC)c3)nn2)cc1
- EC50 (Paracoccus sp.): 216 µM
- Activity (Pseudoalteromonas ulvae [3]): Non-Toxic
- EC50 (Pseudoalteromonas ulvae [1]): 11.4 µM
- EC50 [2]: > 300 µM
- Activity (Pseudoalteromonas ulvae [4]): Non-Toxic

SMILES: COc1ccc(-n2cc(C(=O)NCCc3cccc(OC)c3)nn2)cc1
- EC50 (Paracoccus sp.): 214 µM
- EC50 (Pseudoalteromonas ulvae [1]): 52.3 µM
- EC50 [2]: 142 µM
- Activity (Pseudoalteromonas ulvae [4]): Non-Toxic

SMILES: COc1ccc(-n2cc(C(=O)NCCc3ccc(OC)c(OC)c3)nn2)cc1
- EC50 (Paracoccus sp.): 162 µM
- Activity (Pseudoalteromonas ulvae [3]): Non-Toxic
- EC50 (Pseudoalteromonas ulvae [1]): 54.6 µM
- EC50 [2]: > 300 µM
- Activity (Pseudoalteromonas ulvae [4]): Non-Toxic

SMILES: COc1cccc(-n2cc(C(=O)NCCc3ccc(OC)c(OC)c3)nn2)c1
- EC50 (Paracoccus sp.): 154 µM
- EC50 (Pseudoalteromonas ulvae [1]): 73.7 µM
- EC50 [2]: > 300 µM

SMILES: COc1cccc(CCNC(=O)c2cn(-c3cccc(OC)c3)nn2)c1
- EC50 (Paracoccus sp.): 226 µM
- EC50 (Pseudoalteromonas ulvae [1]): 80.6 µM
- EC50 [2]: > 300 µM

SMILES: COc1ccc(-n2cc(C(=O)NCCc3ccc(O)cc3)nn2)cc1
- EC50 (Paracoccus sp.): 220 µM
- EC50 (Pseudoalteromonas ulvae [1]): 115 µM
- EC50 [2]: > 300 µM

SMILES: CC1(C)S[C@@H]2[C@H](NC(=O)[C@H](N)c3ccccc3)C(=O)N2[C@H]1C(=O)O [AMPICILLIN]
- Activity (Pseudoalteromonas ulvae [3]): Toxic

SMILES: O=C(/C=C/c1ccc(O)cc1)NCCc1ccc(O)cc1 [N-P-COUMAROYL TYRAMINE]
- EC50 (Paracoccus sp.): > 300 µM
- EC50 (Pseudoalteromonas ulvae [1]): 75.5 µM
- EC50 [2]: > 300 µM

— ChEMBL document CHEMBL4177720, “Towards smart biocide-free anti-biofilm strategies: Click-based synthesis of cinnamide analogues as anti-biofilm compounds against marine bacteria” (Bioorg Med Chem Lett, 2018)
